Several values for one entry are separate records, joined by “and”; a condition that tells them apart may be missing. Identical values can stand only once.
Tests used:
[1] = tested on: Opioid receptors; mu/kappa/delta; assay: Compound was tested for irreversible antagonist activity against opioid receptor in mouse vas deferens at a concentration of 20 nM expressed as IC50 of morphine divided by the compound; format: functional
[2] = tested on: Opioid receptors; mu/kappa/delta; assay: Compound was tested for irreversible antagonist activity against opioid receptor in mouse vas deferens expressed as IC50 of DADLE divided by the compound; format: functional, tissue-based
Summary of the method: (§1)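 Mouse vas deferens incubated 30 min with 200 nM test ligand, then washed thoroughly (20 times). Morphine and DADLE dose-response curves were rerun in the same tissue. Ratio = agonist IC50 after treatment / control IC50 in that tissue. Where the standard agonist gave under 65% response after treatment, an IC20 was estimated from the plotted dose-response curve. Means of three determinations unless otherwise noted.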

Opioid receptor [3] = biological target: Opioid receptor (Rattus norvegicus, UniProt P33533+P34975+P33535); assay: The compound was tested for binding affinity against opioid receptor in rat brain membranes, using [3H]dihydromorphine as the radioligand; format: cell membranes
Summary of the method: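 Rat forebrain was homogenised in ice-cold 0.05 M Tris-HCl pH 7.4 and washed twice by centrifugation at 4 °C. It was preincubated 10 min at 37 °C, washed again and resuspended at 10 mg/mL. Triplicate tubes held 1 nM [3H]dihydromorphine and at least seven drug concentrations, incubated 40 min at room temperature, then vacuum-filtered. Nonspecific binding was set with 10⁻⁶ M naloxone. Values are mean ± SEM of three experiments.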

[4] = tested on: Opioid receptors; mu/kappa/delta; assay: Compound was tested for agonist potency against opioid receptor in guinea pig ileal longitudinal muscle expressed as IC50 of morphine divided by the compound; format: functional
[5] = biological target: T1, Opioid receptors; mu/kappa/delta (Homo sapiens) (UniProt P41145+P41143+P35372); assay: Compound was tested for irreversible antagonist activity against opioid receptor in mouse vas deferens expressed as IC50 of morphine divided by the compound; format: functional, tissue-based; summary of the method: as §1
Opioid receptor [6] = biological target: Opioid receptor (Mus musculus, UniProt P42866+P32300+P33534); assay: Compound was tested for agonist activity against opioid receptor in mouse vas deferens preparation; format: functional
[7] = biological target: T2, Opioid receptor (Mus musculus) (UniProt P42866+P32300+P33534); assay: Compound was tested for irreversible antagonist activity against opioid receptor in mouse vas deferens expressed as IC20 of morphine divided by the compound; format: functional, tissue-based; summary of the method: as §1
Mus musculus = organism: Mus musculus; assay: Compound was tested for partial agonism in presence of morphine at conc. of 3 e-5; format: functional
[8] = biological target: T1, Opioid receptors; mu/kappa/delta (Homo sapiens); assay: Compound was tested for irreversible antagonist activity against opioid receptor in mouse vas deferens expressed as IC50 of morphine divided by the compound (experiment 1); format: functional, tissue-based; summary of the method: as §1
[9] = biological target: T1, Opioid receptors; mu/kappa/delta (Homo sapiens); assay: Compound was tested for irreversible antagonist activity against opioid receptor in mouse vas deferens expressed as IC50 of morphine divided by the compound (experiment. 2); format: functional, tissue-based; summary of the method: as §1
[10] = biological target: T1, Opioid receptors; mu/kappa/delta (Homo sapiens); assay: Compound was tested for irreversible antagonist activity against opioid receptor in mouse vas deferens, expressed as IC50 of morphine divided by the compound; format: functional
Summary of the method: (§2)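 Mouse vas deferens tissue incubated 30 min with test ligand at 200 nM, then washed thoroughly (20 times). Standard agonist (morphine or DADLE) IC50 redetermined and divided by control IC50 from the same tissue (treated/control ratio). Where the agonist gave under 65% response after treatment, an IC20 was estimated from the plotted dose-response curve. Means of three determinations unless otherwise noted.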

[11] = biological target: T1, Opioid receptors; mu/kappa/delta (Homo sapiens); assay: Compound was tested for irreversible antagonist activity against opioid receptor in mouse vas deferens, expressed as IC50 of DADLE divided by compound; format: functional; summary of the method: as §2
[12] = biological target: T1, Opioid receptors; mu/kappa/delta (Homo sapiens); assay: Compound was tested for irreversible antagonist activity against opioid receptor in mouse vas deferens at a concentration of 20 nM, expressed as IC50 of nalorphine divided by the compound; format: functional
[13] = biological target: T1, Opioid receptors; mu/kappa/delta (Homo sapiens); assay: Compound was tested for irreversible antagonist activity against opioid receptor in mouse vas deferens at a concentration of 100 nM, expressed as IC50 of morphine divided by the compound; format: functional
[14] = biological target: T1, Opioid receptors; mu/kappa/delta (Homo sapiens); assay: Compound was tested for irreversible antagonist activity against opioid receptor in mouse vas deferens at a concentration of 20 nM, expressed as IC50 of morphine divided by the compound; format: functional
[15] = biological target: T1, Opioid receptors; mu/kappa/delta (Homo sapiens); assay: Compound was tested for irreversible antagonist activity against opioid receptor in mouse vas deferens at a concentration of 200 nM, expressed as IC50 of nalorphine divided by the compound; format: functional
[16] = biological target: Opioid receptors; mu and delta (Mus musculus) (UniProt P42866+P32300); assay: Irreversible antagonist activity against opioid receptor in mouse vas deferens at 200 nM relative to IC50 of nalorphine; format: functional, tissue-based
[17] = biological target: T2, Opioid receptor (Mus musculus); assay: Compound was tested for agonist activity against opioid receptor in mouse vas deferens preparation at concentration of 1E-7 M; format: functional

T2 sequence (P32300 whole entry, looked up): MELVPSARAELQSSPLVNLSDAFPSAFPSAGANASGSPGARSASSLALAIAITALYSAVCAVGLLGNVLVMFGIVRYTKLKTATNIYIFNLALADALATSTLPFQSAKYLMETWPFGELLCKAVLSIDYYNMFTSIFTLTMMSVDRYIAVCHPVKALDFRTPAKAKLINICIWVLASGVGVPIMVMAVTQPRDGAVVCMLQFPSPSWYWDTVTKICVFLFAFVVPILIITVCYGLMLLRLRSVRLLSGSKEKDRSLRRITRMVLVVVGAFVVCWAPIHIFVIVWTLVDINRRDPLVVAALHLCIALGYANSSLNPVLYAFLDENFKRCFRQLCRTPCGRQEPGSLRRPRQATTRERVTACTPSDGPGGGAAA
T2 sequence (P33534 whole entry, looked up): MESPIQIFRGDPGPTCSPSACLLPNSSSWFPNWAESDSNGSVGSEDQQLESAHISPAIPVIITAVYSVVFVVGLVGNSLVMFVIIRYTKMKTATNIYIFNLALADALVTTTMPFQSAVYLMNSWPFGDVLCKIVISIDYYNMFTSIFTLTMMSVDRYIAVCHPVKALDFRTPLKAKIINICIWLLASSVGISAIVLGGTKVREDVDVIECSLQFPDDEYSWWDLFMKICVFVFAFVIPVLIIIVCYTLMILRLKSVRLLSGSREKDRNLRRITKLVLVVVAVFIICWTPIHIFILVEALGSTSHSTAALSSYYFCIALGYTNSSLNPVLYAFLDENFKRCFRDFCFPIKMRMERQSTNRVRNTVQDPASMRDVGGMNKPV
T2 sequence (P42866 whole entry, looked up): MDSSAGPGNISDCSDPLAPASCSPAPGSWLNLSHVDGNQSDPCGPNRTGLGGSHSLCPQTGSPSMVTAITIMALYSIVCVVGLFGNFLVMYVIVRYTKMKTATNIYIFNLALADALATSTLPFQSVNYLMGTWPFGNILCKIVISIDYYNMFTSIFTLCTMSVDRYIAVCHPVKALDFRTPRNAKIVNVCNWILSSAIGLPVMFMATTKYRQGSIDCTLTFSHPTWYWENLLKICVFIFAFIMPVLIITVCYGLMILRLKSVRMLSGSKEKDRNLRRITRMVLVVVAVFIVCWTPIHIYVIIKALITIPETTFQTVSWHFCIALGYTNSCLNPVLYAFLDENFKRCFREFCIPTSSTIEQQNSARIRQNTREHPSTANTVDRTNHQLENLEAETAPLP
T1 sequence (P35372 whole entry, looked up): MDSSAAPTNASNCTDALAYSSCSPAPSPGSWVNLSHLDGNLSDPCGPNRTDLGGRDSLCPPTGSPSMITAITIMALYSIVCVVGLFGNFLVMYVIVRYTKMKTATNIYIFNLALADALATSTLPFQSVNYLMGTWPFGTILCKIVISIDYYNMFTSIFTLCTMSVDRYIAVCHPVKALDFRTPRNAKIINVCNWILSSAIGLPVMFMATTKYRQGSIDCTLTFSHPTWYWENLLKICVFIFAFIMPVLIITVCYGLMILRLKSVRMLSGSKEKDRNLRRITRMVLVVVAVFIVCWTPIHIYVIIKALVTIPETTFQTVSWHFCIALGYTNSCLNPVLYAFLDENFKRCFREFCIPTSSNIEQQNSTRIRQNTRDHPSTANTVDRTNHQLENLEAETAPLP
T1 sequence (P41143 whole entry, looked up): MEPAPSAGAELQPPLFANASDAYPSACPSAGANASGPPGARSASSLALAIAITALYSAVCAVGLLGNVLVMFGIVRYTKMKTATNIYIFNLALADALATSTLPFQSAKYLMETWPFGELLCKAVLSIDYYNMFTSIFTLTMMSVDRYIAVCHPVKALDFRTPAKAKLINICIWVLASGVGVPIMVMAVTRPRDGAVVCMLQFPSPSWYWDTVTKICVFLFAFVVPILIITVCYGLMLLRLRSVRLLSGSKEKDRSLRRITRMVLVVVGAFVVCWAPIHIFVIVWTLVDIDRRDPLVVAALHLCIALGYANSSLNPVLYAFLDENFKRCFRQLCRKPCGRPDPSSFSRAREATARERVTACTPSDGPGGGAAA
T1 sequence (P41145 whole entry, looked up): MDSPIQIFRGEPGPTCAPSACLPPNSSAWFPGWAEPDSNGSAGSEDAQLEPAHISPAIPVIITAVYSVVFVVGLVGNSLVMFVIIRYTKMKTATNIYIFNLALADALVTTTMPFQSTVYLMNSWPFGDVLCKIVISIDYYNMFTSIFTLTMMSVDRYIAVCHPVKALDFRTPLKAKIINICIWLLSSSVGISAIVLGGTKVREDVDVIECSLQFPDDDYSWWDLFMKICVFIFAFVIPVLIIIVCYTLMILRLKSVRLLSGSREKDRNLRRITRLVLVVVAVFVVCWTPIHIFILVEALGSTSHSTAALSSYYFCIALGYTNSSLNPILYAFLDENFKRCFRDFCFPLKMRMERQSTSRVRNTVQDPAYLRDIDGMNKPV
Opioid receptors; mu and delta (Mus musculus), sequence (P32300 whole entry, looked up): as the sequence (P32300 whole entry, looked up) above
Opioid receptors; mu and delta (Mus musculus), sequence (P42866 whole entry, looked up): as the sequence (P42866 whole entry, looked up) above

Row | Structure (SMILES) | Ratio [1] | Ratio [2] | IC50 (Opioid receptor [3]) | Potency ratio [4] | Ratio [5] | IC50 (Opioid receptor [6]) | IC20 [7] | Activity (Mus musculus) | Ratio [8] | Ratio [9] | Ratio [10] | Ratio [11] | Ratio [12] | Ratio [13] | Ratio [14] | Ratio [15] | Ratio [16] | inhibition [17]
1 | CCCCOC(=O)/C=C/C(=O)N[C@@H]1CC[C@@]2(O)C3Cc4ccc(O)c5c4C2(CCN3CC2CC2)[C@H]1O5 (some centres not stated) | 5.05 and 4.42 | 1.75 | 1.65 nM | 66.1 | 10 | 7 nM | – | – | – | – | – | – | – | – | – | – | – | –
2 | CCCOC(=O)/C=C/C(=O)N[C@@H]1CC[C@@]2(O)C3Cc4ccc(O)c5c4C2(CCN3CC2CC2)[C@H]1O5 (some centres not stated) | 2.46 and 1.69 | 1.52 | 1.56 nM | 147 | – | 21 nM | 200 nM | 56% | – | – | – | – | – | – | – | – | – | –
3 | O=C(/C=C/C(=O)OCCc1ccccc1)N[C@@H]1CC[C@@]2(O)C3Cc4ccc(O)c5c4C2(CCN3CC2CC2)[C@H]1O5 (some centres not stated) | 4.84 and 2.88 | 3.73 | 0.015 nM | 10.4 | – | 70.1 nM | – | – | 64.7 | 24.4 | – | – | – | – | – | – | – | –
4 | COC(=O)/C=C/C(=O)N[C@@H]1CC[C@@]2(O)[C@H]3Cc4ccc(O)c5c4[C@@]2(CCN3CC2CC2)[C@H]1O5 | – | – | 1.03 nM | 5 | – | 82 nM | – | – | – | – | 10.6 | 1.1 | 1.2 | 12 | 6 | – | – | –
5 | CCOC(=O)/C=C/C(=O)N[C@@H]1CC[C@@]2(O)C3Cc4ccc(O)c5c4C2(CCN3CC2CC2)[C@H]1O5 (some centres not stated) | 1.75 and 2.22 | 1.24 | 0.64 nM | 16.1 | 2.53 | 13 nM | – | – | – | – | – | – | – | – | – | 2.06 | 1.67 | –
6 | O=C(/C=C/C(=O)OCc1ccccc1)N[C@@H]1CC[C@@]2(O)C3Cc4ccc(O)c5c4C2(CCN3CC2CC2)[C@H]1O5 (some centres not stated) | 6.33 and 5.85 | 1.39 | 0.3 nM | 1.41 | – | – | 400 nM | – | – | – | – | – | – | – | – | – | – | 57%
